An excerpt weighted towards active compounds, which were near 2.7% of everything screened.
NR2E3 ag-1: NR2E3 (human) agonism; actives 0.12% (n = 320,000); GST-NR2E3/biotin-RetCOR TR-FRET, 1536-well; inhibition of corepressor binding, % at 4.78 µM; AID 2300;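 active means percent inhibition above the cutoff of mean plus 3 SD of all tested compounds, set per screening campaign, cut at about 20% in these data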
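System: GST-tagged NR2E3 plus biotinylated RetCOR corepressor; Amount: 1.35 nM GST-tagged NR2E3 final; Dosing: single nominal compound dose of 4.8 µM; Schedule: 5 h incubation at 4 °C; Technique: TR-FRET with europium anti-GST and streptavidin-D2, 340 nm excitation; Controls: biotin wells as high control, 0.6% DMSO wells as low control.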
PG9 binder: small molecules binding HIV-1 gp120 antibody PG9; TR-FRET gp120-PG9 antibody binding; inhibition, % at 6.7 µM; actives 0.43% (n = 360,000); AID 624416; in the data active means inhibition above about 8.5%
Rev-erbA mod: Rev-erb alpha (human) modulation; actives 0.79% (n = 370,000); AID 1259318; P20393; activity, % at 10 µM; Rev-erbα–FITC-DNA binding, fluorescence polarization, 90 min;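 active means activity above about 14%, limit read from the data; passing the limit was not always enough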
MC4R antag cAMP: blocks human MC4R cAMP signaling; P32245; MC4R-expressing cells, MTII-stimulated cAMP, LANCE TR-FRET; inhibition, % at 6.5 µM; actives 0.48% (n = 360,000);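 active means inhibition above its plate's cutoff, the mean of tested wells on that plate plus 3 SD, cut at about 29% in these data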
Target sequence (P32245 whole entry, looked up): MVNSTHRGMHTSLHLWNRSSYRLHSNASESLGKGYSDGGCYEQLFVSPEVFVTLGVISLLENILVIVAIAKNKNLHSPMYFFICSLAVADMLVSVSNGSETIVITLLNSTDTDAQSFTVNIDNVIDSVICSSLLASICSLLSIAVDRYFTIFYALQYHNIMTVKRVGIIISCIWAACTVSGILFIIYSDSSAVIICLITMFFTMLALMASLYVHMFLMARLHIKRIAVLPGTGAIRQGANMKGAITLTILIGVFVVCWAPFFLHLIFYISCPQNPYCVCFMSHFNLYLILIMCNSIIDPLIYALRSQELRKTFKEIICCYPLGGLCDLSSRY
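System – human MC4R-expressing U2OS cells · Also added – Melanotan II · Dosing – one concentration, 6.5 µM nominal · Timing – 30-min compound, 1-h challenge, 1-h detection, room temperature · Measured by – Eu-cAMP/anti-cAMP TR-FRET, emission 671 nm · Replicates – singlicate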
NR2E3 ag-2: human photoreceptor-specific nuclear receptor agonism | Q9Y5X4 | CHO-S Gal4-NCOR/VP16-NR2E3 two-hybrid, luciferase | inhibition of corepressor binding, % at 3.98 µM | actives 0.35% (n = 360,000) | AID 602229;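 active means inhibition above the mean of all tested compounds plus 3 SD, cut at about 70% in these data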;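 further: higher means lower luciferase signal from less NR2E3 corepressor binding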
MC4R barr agon: activates human MC4R beta-arrestin recruitment; P32245; U2OS MC4R beta-arrestin complementation, luminescence; percent of melanotan II response, DMSO zero; activation, % at 8.9 µM; actives 0.98% (n = 360,000); AID 540308;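 active means activation above a per-plate cutoff, the mean activation of sample wells on that plate plus 3 SD, cut at about 8% in these data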
Rev-erbA confirm: confirmation of modulators of human Rev-erb alpha DNA binding; shares compounds with Rev-erbA mod; Rev-erb alpha FITC-DNA binding, fluorescence polarization, 90 min; activation, % at 25 µM; actives 61% (n = 3,000);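 active means activation at or above a set limit, or at least 3 SD above the negative control mean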
RORg counter: RORgamma DNA-binding activity, dose-response counter-screen; actives 8% (n = 910); purified RORgamma protein-FITC-DNA binding, fluorescence polarization; IC50, µM; shares compounds with Rev-erbA mod;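 active means Compounds whose fitted half-maximal concentration for disrupting protein-DNA binding is below 10 micromolar; the record names Rev-erb in its text, so the target is in doubt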
A number is an active result; . = inactive; / = no result given.

SMILES | NR2E3 ag-1 | PG9 binder | Rev-erbA mod | MC4R antag cAMP | NR2E3 ag-2 | MC4R barr agon | Rev-erbA confirm | others
S=C(c1ccc(-c2cccc(Cl)c2)o1)N1CCOCC1 | . | . | . | . | . | . | /
COc1cc(OC)c(N(C)S(=O)(=O)c2cccc(C(=O)OCc3c(C)noc3C)c2)cc1Cl | . | . | 23 | . | . | . | 37 | RORg counter=.
N#Cc1cc2cc3c(cc2nc1SCC(=O)N1CCOCC1)OCO3 | . | . | 37 | . | . | . | .
CCCCOc1ccc(N(CC(=O)NC2CCCCC2)C(=O)c2snc(C(N)=O)c2N)cc1 | . | . | 64 | . | . | . | 41 | RORg counter=.
CCOC(=O)c1c(C)n(CC)c2c1cc(O)c1ccccc12 | . | . | . | . | . | . | /
CC(=O)c1cc2c(=O)c3ccccc3oc2nc1C | . | . | . | . | . | . | /
CNc1ccc2c3c(cccc13)C(=O)N(C)C2=O | . | . | 382.1 | . | . | . | 339.1 | RORg counter=.
CSc1ccc(-c2ccc3c(c2)c(Sc2ccccc2)c(-c2ccccc2)n3C)cc1 | / | . | 17 | / | . | / | 25
CCn1cc(C2N3CC4(C)CN2CC(C)(C3)C4=O)c2ccccc21 (centres undefined) | . | . | 50.0 | . | . | . | 56.1 | RORg counter=.
O=C1C=C(NCc2ccc(Cl)c(Cl)c2)C2(CCCCC2)O1 | . | . | . | . | . | . | /
CS(=O)CCC(NS(=O)(=O)c1ccccc1)C(=O)O (centres undefined) | . | . | . | . | . | . | /
Cn1c(N)c(C(=O)COC(=O)C2(c3ccccc3F)CCCC2)c(=O)n(C)c1=O | . | . | 18.6 | . | . | . | .
Cc1ccc(C(=O)N(C)[C@H]2C[C@H]3c4[nH]c5c(-c6cccc(C)c6)cccc5c4CCN3C[C@H]2[C@H](C)O)cc1 | / | / | . | / | / | / | /
CC(C)CN(C(=O)CSc1nnc(-c2ccco2)o1)c1c(N)n(Cc2ccccc2)c(=O)[nH]c1=O | . | . | . | . | . | . | /
COc1ccccc1C(=O)COC(=O)c1cc(=O)[nH]c2ccccc12 | . | . | . | . | . | . | /
O=[N+]([O-])c1ccc(-c2nc(Nc3cccc(O)c3)c3ccccc3n2)cc1 | . | . | 28.0 | . | . | . | .
Cc1cc(NC(=O)CSc2nc(-c3cccs3)nc3ccccc23)no1 | . | . | 28 | . | . | . | 19
Cc1cc(C)cc(NC(=O)Cn2cc3c(n2)CCCCC3)c1 | . | / | / | / | / | / | /
Cc1nc(SCc2nc3ccc(C(=O)c4ccccc4)cc3[nH]2)c2oc3ccccc3c2n1 | / | . | 63.3 | . | . | . | 75.5
COc1ccc(C)cc1NC(=O)c1cc2c(=O)n3ccccc3nc2n1C | . | . | 23.1 | . | . | . | 54.5 | RORg counter=.
CCCCNc1c(-c2ccc(Sc3ccc(OC)cc3)cc2)nc2cc(C)ccn12 | / | . | 21.2 | . | . | . | .
CCOC(=O)CSc1nc2cc(OC)ccc2cc1C#N | . | . | 30 | . | . | . | 31
Cc1cc(-c2ccccc2)[nH]c(=O)c1S(=O)(=O)c1ccc(Cl)cc1 | . | . | 51.0 | . | . | . | 20.8
CCCCCCSc1ccc(-c2nc3cnccn3c2NCCCC)cc1 | / | . | 24.6 | . | . | . | .
CCOc1ccc(C2/C(=C(\O)c3ccc(OC)c(OC)c3)C(=O)C(=O)N2c2cc(C)on2)cc1OC (centres undefined) | . | . | . | . | . | . | /
SMILES | NR2E3 ag-1 | PG9 binder | Rev-erbA mod | MC4R antag cAMP | NR2E3 ag-2 | MC4R barr agon | Rev-erbA confirm | others
COc1cccc(-n2nnc3c(=O)n(CC(=O)Nc4ccccc4C)cnc32)c1 | . | . | 23.3 | . | . | . | .
CCCCN1CC(O)=C(c2nc(-c3ccc(Br)cc3)cs2)C1=N | . | . | . | . | . | . | /
S=C(NCc1ccccc1)NCc1ccc2c(c1)OCO2 | . | . | . | . | . | . | /
CNC(=O)COC(=O)c1cc2c(s1)CCCC2 | . | . | . | . | . | . | /
COC(=O)CNC(=O)c1ccccc1 | . | . | . | . | . | . | /
CCN(CC(=O)Nc1c(F)cccc1F)C(=O)/C=C/c1ccc(Br)s1 | . | . | . | . | . | . | /
CC(=O)c1cccc(NC(=O)c2cccc(NC(=O)c3ccco3)c2)c1 | . | . | 44.6 | . | . | . | 98.8 | RORg counter=5.74
COc1ccc(NC(=O)c2cc3c(=O)n4ccccc4nc3n2C)c(OC)c1 | . | . | . | . | . | . | /
CCOC(=O)c1cnc2nc(C(F)(F)F)[nH]n2c1=O | . | . | . | . | . | . | /
Cc1ccc(-n2nnnc2SCC(=O)NNC(=O)c2ccco2)c(C)c1 | . | . | . | . | . | . | /
N#CC(C#N)=C1C=C2C=C(N3CCCCCC3)CCC2CC1 (centres undefined) | / | . | 273 | . | . | . | 167 | RORg counter=.
COc1cc(OC)cc(-c2c(Sc3ccccc3)c3cc(-c4ccc(OC)c(F)c4)ccc3n2C)c1 | / | . | 21 | / | . | / | 37 | RORg counter=.
Cn1nc(C(=O)Nc2ccc(Br)cc2)cc1C(=O)Nc1ccc(Br)cc1 | . | . | 13 | . | . | . | .
Cc1ccc2nc(N3CCN(S(=O)(=O)c4ccc(C)c(Cl)c4)CC3)c(C#N)cc2c1 | . | . | 189 | . | . | . | 145 | RORg counter=.
COc1ccc(NC(=O)CSc2nnc(-c3cccs3)n2N)c(OC)c1 | . | . | 13 | . | . | . | .
COc1ccc(Br)cc1CNC(=O)C1CCCN(S(=O)(=O)N2CCC(C)CC2)C1 (centres undefined) | / | . | . | . | . | . | /
COc1ccc2cc(C(=O)NCc3ccccc3)c(=O)oc2c1 | . | . | 40.2 | . | . | . | .
Cc1ccccc1OCC(=O)Nc1ccccc1N1CCCCC1 | . | . | 16.7 | . | . | . | .
Cc1ccc(-c2nn(C)c(=O)c3ccccc23)cc1S(=O)(=O)N1CCCC1 | . | . | 26.3 | . | . | . | 36.0 | RORg counter=.
Cc1cccc(CSc2nc3ccncc3n2CC(=O)Nc2cc(C)cc(C)c2)c1 | . | . | 28.9 | . | . | . | 13.4
COc1ccc2oc(=O)c(C(=O)NCc3ccc(F)cc3)cc2c1 | . | . | 29.8 | . | . | . | .
